# Shown are actives, neighbours in structure and some others; about 2.9% of the full set was active somewhere.
# SIAE primary = blocks human sialic acid acetylesterase; SIAE FP-Rh probe binding, fluorescence polarization; hit rate 0.69% among 370,000; Q9HAT2; inhibition, % at 9.66 µM; AID 1053197;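 active means inhibition above a cutoff: mean of compounds within the control limits plus 3 SD of those, cut at about 17% in these data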
# ATG4B inh = ATG4B (human) cysteine protease inhibition; inhibition, % at 8.33 µM; hit rate 0.51% among 340,000; Q9Y4P1; ATG4B cleavage of LC3-PLA2, NBD-HPC fluorescence, 1 h; AID 504462; in the data active means inhibition above about 40%
# HTRA1 inh = inhibitors of human serine peptidase HTRA1; Q92743; recombinant HTRA1, FP-rhodamine activity-based probe, fluorescence polarization; inhibition, % at 5.96 µM; hit rate 0.5% among 340,000; AID 504803; in the data active means inhibition above about 36%
# Target sequence (Q92743 whole entry, looked up): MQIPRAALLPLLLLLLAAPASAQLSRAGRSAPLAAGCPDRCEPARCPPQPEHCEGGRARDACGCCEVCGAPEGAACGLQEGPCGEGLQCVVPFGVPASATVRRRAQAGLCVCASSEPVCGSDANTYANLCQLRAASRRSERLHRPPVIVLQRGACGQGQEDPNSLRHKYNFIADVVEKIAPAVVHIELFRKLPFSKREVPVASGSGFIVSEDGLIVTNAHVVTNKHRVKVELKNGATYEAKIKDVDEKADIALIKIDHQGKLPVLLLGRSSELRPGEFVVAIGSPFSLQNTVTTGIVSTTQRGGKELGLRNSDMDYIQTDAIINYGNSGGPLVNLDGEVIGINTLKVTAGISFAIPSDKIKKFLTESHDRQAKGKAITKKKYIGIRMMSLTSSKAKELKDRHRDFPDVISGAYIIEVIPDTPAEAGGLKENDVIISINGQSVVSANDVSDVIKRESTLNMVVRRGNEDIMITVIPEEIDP
# mABHD4 FP = inhibitors of mouse ABHD4; purified mABHD4, FP-Rh probe fluorescence polarization; inhibition, % at 8.92 µM; hit rate 0.54% among 370,000;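 active means inhibition exceeding the mean over every tested compound plus 3 SD, cut at about 30% in these data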
#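 system = mouse ABHD4 enzyme, wild type | medium = HEPES pH 7.0, NaCl, Pluronic buffer | also added = FP-Rh probe | incubation = Enzyme–compound pre-incubation 45 min, then probe 60 min, both 25 °C | technique = fluorescence polarization, excitation 525 nm, emission 598 nm, BODIPY TMR filters | controls = S159A mutant high control, sample median low control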
# PRMT1 inh = blocks human protein arginine methyltransferase 1; inhibition, % at 2.79 µM; Q99873; hit rate 1.3% among 370,000; AID 652257; recombinant PRMT1, activity-based probe fluorescence polarization;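 active means inhibition above about 21% made by adding two undisclosed values, limit read from the data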
# TCR-CD3 inh = human TCR-CD3 binding inhibition; inhibition, % at 9.4 µM; TAMRA-labeled TCR probe fluorescence, biochemical; hit rate 0.37% among 360,000; in the data active means inhibition above about 19%;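 further: recombinant mutant TCR 2C K166C tagged with TAMRA read by polarization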
# PRMT1 inh conf = confirmation of human PRMT1 inhibitors. shares compounds with PRMT1 inh. recombinant His-PRMT1, activity-based probe fluorescence polarization. inhibition, % at 2.79 µM. hit rate 42% among 3,300;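 active means mean inhibition across replicates above the hit cutoff derived for the earlier primary screen, cut at about 22% in these data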
# A number is an active result; – = inactive; · = no result given.
SMILES,SIAE primary,ATG4B inh,HTRA1 inh,mABHD4 FP,PRMT1 inh,TCR-CD3 inh,PRMT1 inh conf
O=S(=O)(Nc1ccccc1F)c1cccc(NC(=S)NCCN2CCOCC2)c1,–,–,–,–,73.0,–,60.8
CCc1cc(C(=O)Nc2ccc(OC)nc2)sc1C,–,–,–,–,26.4,–,–
Oc1ccc(N=Nc2ccccc2)o1,–,–,–,–,35.0,–,49.5
O=S(=O)(CC1NCCc2ccccc21)NCc1ccc(F)cc1 (configuration not stated),–,·,·,–,–,·,·
CCOC(=O)C1=C(C)N=c2s/c(=C\c3cccc(OCC(=O)O)c3)c(=O)n2C1c1ccccc1 (configuration not stated),–,–,–,–,32,–,–
CCOC(=O)N1CCN(C(=O)C[C@H]2C[C@@]3(C(=O)OC)C(=C[C@H](C4CCCC4)O[C@@H]3C)N(Cc3ccc(Cl)cc3Cl)C2=O)CC1,–,·,·,–,–,·,·
O=C1CCCc2cc3c(ccc4ccccc43)cc21,–,–,–,–,–,–,·
CC(C)(C)OC(=O)/C=C/[C@@H](CCCCl)Sc1ccc(C(C)(C)C)cc1,–,·,·,–,–,·,·
CC1(C)Cc2c(C#N)c(N3CCCC3)nc(-c3ccco3)c2CO1,–,·,–,–,26.6,–,25.8
CC(=O)c1cc(-c2cccc(Cl)c2O)c(=O)n2c1CCC2,–,·,·,–,–,·,·
COC(=O)[C@@]1(Cc2ccccc2)[C@H]2C(=O)N(C)C(=O)[C@H]2[C@H]2CN=C(SCC3CC3)N21,–,–,–,–,–,–,·
Cc1nnc(SCC(=O)Nc2sc3c(c2C(N)=O)CCC(C)C3)[nH]c1=O (configuration not stated),–,–,–,–,25.9,–,51.0
Cc1ccc(N2C(=O)C3C4C=CC(CNC(=S)N5CCN(c6cccc(C)c6)C(C)C5)(O4)C3C2=O)cc1 (configuration not stated),–,–,–,–,37,–,32
C[C@@H]1CCCN1c1ccc2c(c1)OCCCN(C1CC1)S2(=O)=O,–,·,·,–,–,·,·
CC(C)C[C@@H]1COc2cc(Br)ccc2S(=O)(=O)N1Cc1cn(CCC2OCCO2)nn1,–,·,·,–,–,·,·
Cc1ccc(F)cc1NC(=O)CSCc1nc2sc(C)c(C)c2c(=O)[nH]1,–,–,–,–,34,–,38
Cc1ccc(N2C(=O)CC(Sc3ccccc3C(=O)O)C2=O)c([N+](=O)[O-])c1 (configuration not stated),–,–,–,–,63,–,65
COC(=O)[C@]12C[C@H](CC(=O)N3CCSCC3)C(=O)N(CCc3ccc(OC)c(OC)c3)C1=C[C@H](COCc1ccccc1)O[C@@H]2C,–,·,·,–,–,·,·
COc1ccc2c3c(ccc2c1)C(=O)/C(=C/O)CC3,–,–,38,–,30,–,24
CS(=O)(=O)N(Cc1ccc(Cl)cc1)c1ccc(C(=O)N2CCN(c3ccccc3)CC2)cc1,–,–,–,–,–,–,·
CC(C)[C@H](NC(=O)OC(C)(C)C)c1cc(C(=O)NCCc2c[nH]c3ccccc23)c(N)s1,–,·,·,–,–,–,·
O=[N+]([O-])c1ccccc1S(=O)(=O)Nc1ccc(S(=O)(=O)Nc2nccs2)cc1,–,–,–,–,–,–,·
COc1ccc(OC)c(-n2c(=S)[nH]c3c(sc(=S)n3-c3ccccc3)c2=O)c1,–,–,–,–,65.4,–,–
C[C@@H]1COc2cc(Br)ccc2S(=O)(=O)N1Cc1cn(CC2CCCCC2)nn1,–,·,·,–,–,·,·
Cc1cc(O)cc(=O)n1-c1cccc(F)c1,–,·,·,–,–,–,·
SMILES,SIAE primary,ATG4B inh,HTRA1 inh,mABHD4 FP,PRMT1 inh,TCR-CD3 inh,PRMT1 inh conf
O=C1CC(N(O)C2CC(=O)N(Cc3ccccc3)C2=O)C(=O)N1Cc1ccccc1 (configuration not stated),–,–,–,–,–,–,·
CCOC(=O)CNC(=O)CSc1nc(Cc2cccs2)nc2ccccc12,–,–,–,–,27.0,–,22.3
CN(C)c1ccc(NC(=O)Nc2ccc3c(c2)c(=O)n(C)n3-c2ccccc2)cc1,–,·,·,–,–,–,·
Cc1ccc(-c2nc(N)sc2CC(=O)OCC(=O)N2C(C)CCCC2C)cc1 (configuration not stated),–,–,–,–,48.6,–,–
CC(=O)Nc1ccc(SCCN2CC[C@@H](C(C)(C)C)CCC2=O)cc1,–,–,–,–,41.4,–,42.9
Cc1ccccc1CN1CCCCC(NC(=O)c2ccccc2C(F)(F)F)C1=O (configuration not stated),–,·,·,–,–,·,·
NS(=O)(=O)c1ccc(NC2=CC(c3ccc([N+](=O)[O-])cc3)N(c3ccc(S(N)(=O)=O)cc3)C2=O)cc1 (configuration not stated),–,–,–,–,26.6,–,–
Cn1ccc2ccc(-c3ccc4c(c3)[C@]3(CCC[C@@H](OCc5ccccc5)[C@@H]3NC(=O)CCc3ccccc3)C(=O)N4Cc3ccccc3)cc21,–,·,·,–,–,·,·
CCN(CC)C(=O)CSc1nc2ccccc2c(=O)n1-c1cccc(OC)c1,–,–,–,–,–,–,·
CC(C)[C@H](N)C(=O)N[C@@H](Cc1ccccc1)C(=O)N1CCC2CCN(S(=O)(=O)c3ccccc3)CC21 (some centres not stated),–,·,·,–,–,·,·
COc1ccc2ccccc2c1/C=N/NC(=O)c1cccc(Br)c1,–,–,–,–,–,–,·
C=CCn1c(SCc2ccc(C#N)cc2)nnc1-c1ccco1,–,·,·,–,–,·,·
CCn1c2ccccc2c2cc(NC(=O)c3ccc(Br)o3)ccc21,–,–,–,–,31,–,45
CCOC(=O)CSc1nnc(NCC(=O)OC)c(=O)[nH]1,–,–,–,–,56.1,–,54.3
CCOC(=O)C1=C(C)N=c2s/c(=C/c3cccc(OCC(=O)O)c3)c(=O)n2C1c1ccc(F)cc1 (configuration not stated),–,·,·,–,41,–,–
COc1ccccc1-c1ccc(/C=C2\C=CC(=O)O2)o1,–,–,·,–,44,–,–
Cc1ccc(N/C=C2/Sc3ccccc3NC2=O)cc1,–,–,–,–,31.2,–,–
O=C(CCN1C(=O)/C(=C\c2ccco2)SC1=S)Nc1ccc(C(=O)O)c(O)c1,–,–,–,–,38.6,–,28.5
Cc1nn(C)c(C)c1N1C(=O)c2cccc3c(Br)ccc(c23)C1=O,–,–,–,–,56.5,–,–

# Compound activity as filed in PubChem BioAssay.
